TRPC6 act = mouse TRPC6 channel activators, primary screen, cell-based, HEK293, membrane potential dye; actives 0.13% (n = 310,000); B-score at 10 µM; HEK293-TRPC6 membrane potential dye fluorescence; active compounds read high; Short transient receptor potential channel 6 (Mus musculus), Q61143;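 active = B-score of the integrated fluorescence ratio above library mean plus 3 SD, and starting fluorescence ratio within library mean plus 5 SD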;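 also: higher score means more depolarization so channel activation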
TRPC4 agonist = activators of mouse TRPC4 channel, primary screen, Fluo4 calcium, HEK293 TRPC4beta/mu-opioid cells. B-score at 10 µM. Short transient receptor potential channel 4 (Mus musculus), Q9QUQ5. AID 2237, 2010. actives 0.49% (n = 310,000). Fluo4 calcium fluorescence; active compounds read high;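 active = B-score above 5 SD of library B-scores, and initial fluorescence ratio not above library mean plus 5 SD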;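 also: positive B-score marks a calcium rise read as TRPC4 activation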
Target sequence (Q9QUQ5 whole entry, looked up): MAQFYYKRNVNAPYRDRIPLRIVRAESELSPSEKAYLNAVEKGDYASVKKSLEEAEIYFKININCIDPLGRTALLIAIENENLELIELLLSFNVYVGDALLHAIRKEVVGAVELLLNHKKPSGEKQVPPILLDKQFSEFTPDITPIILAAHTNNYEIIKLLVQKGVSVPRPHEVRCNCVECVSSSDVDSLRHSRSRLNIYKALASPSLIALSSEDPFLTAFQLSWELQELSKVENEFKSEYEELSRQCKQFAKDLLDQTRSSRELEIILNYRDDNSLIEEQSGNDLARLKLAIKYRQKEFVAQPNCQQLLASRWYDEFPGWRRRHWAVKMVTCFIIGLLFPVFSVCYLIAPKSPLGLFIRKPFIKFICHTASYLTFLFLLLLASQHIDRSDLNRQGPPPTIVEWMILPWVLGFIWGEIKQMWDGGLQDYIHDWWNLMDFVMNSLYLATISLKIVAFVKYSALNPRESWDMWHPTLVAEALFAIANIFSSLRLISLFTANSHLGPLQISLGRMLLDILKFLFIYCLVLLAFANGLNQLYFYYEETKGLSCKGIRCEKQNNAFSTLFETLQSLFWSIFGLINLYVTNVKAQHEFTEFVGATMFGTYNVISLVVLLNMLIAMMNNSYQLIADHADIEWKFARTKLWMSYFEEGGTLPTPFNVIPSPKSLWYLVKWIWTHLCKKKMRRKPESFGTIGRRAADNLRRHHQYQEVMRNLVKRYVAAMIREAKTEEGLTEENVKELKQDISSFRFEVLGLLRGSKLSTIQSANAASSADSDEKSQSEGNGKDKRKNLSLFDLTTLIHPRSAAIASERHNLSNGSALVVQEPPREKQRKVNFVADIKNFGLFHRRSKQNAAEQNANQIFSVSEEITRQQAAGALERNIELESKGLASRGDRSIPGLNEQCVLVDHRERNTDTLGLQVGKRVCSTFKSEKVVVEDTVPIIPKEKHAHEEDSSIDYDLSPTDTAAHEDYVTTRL
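Incubation: 45 min room-temperature Fluo4 loading, 110 s read / System: HEK293 cells stably co-expressing mouse TRPC4beta and mu-opioid receptor / Signal: Fluo4 fluorescence, kinetic / Control set: buffer (low) and maximal DAMGO (high) / Measure: integrated baseline-normalised fluorescence ratio, converted to per-well B score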
TRPC4 PAM = positive allosteric modulators of TRPC4, primary screen, cell-based, mouse TRPC4beta, HEK293 mu-opioid, Fluo-4 calcium | Short transient receptor potential channel 4 (Mus musculus), Q9QUQ5 | DAMGO EC20, Fluo-4 Ca2+ flux; active compounds read high | B-score at 10 µM | actives 0.42% (n = 310,000) | AID 2227, 2009;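 active = B-score of calcium response area above 5 SD of library B-scores, with initial fluorescence ratio within 5 SD of library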
TRPC4 block = inhibitors of mouse TRPC4 channel, primary screen, Fluo4 calcium, HEK293 TRPC4beta/mu-opioid cells; B-score at 10 µM; DAMGO-evoked Fluo4 calcium flux; active compounds read low; Short transient receptor potential channel 4 (Mus musculus), Q9QUQ5; actives 0.39% (n = 300,000); AID 2247, 2010;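 active = B-score over 3 SD under the library average, no early fluorescence shift, positive overall ratio signal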
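Assay system: HEK293 cells with stable TRPC4beta plus mu-opioid receptor expression; Probe or stimulus: DAMGO in two steps, submaximal then maximal; Dosing: single-point compound dosing; Measured by: Fluo4 calcium-dye fluorescence, kinetic read; Read-out basis: B score from integrated Fluo4 fluorescence ratio.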
TRPC6 inh = mouse TRPC6 channel inhibitors, primary screen, cell-based, HEK293, membrane potential dye | B-score at 10 µM | actives 1.1% (n = 310,000) | ACh-evoked depolarization; active compounds read low;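 active = B-score under library mean minus 3 SD, initial fluorescence not abnormally high, positive integrated signal ratio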;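 also: B-score derived from integrated fluorescence ratio over the kinetic read; more negative B-score means stronger inhibition of depolarization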
A number is an active result; n = inactive. Only some compounds are listed: those with a hit (about 2.3% of all), similar ones and a draw of the others.

SMILES	TRPC6 act	TRPC4 agonist	TRPC4 PAM	TRPC4 block	TRPC6 inh
COc1ccc2c(-c3ccccc3)cc(=S)[nH]c2c1	n	n	n	n	n
CCOc1ccc2c(c1)-c1c(ssc1=S)C(C)(C)N2C(=O)CSC1=NCCS1	n	n	n	n	n
COc1cc2c(cc1OC)CN(Cc1cc(=O)n3c(-c4ccccc4)csc3n1)CC2	n	122	n	n	n
CCCCCn1nc(C(=O)N(CCOC)c2c(N)n(CCCC)c(=O)[nH]c2=O)c2ccccc2c1=O	n	n	n	n	n
COc1ccc(-c2cc(C3CCN(c4cc(Cl)nc(N)n4)CC3)[nH]n2)cc1	n	n	38	n	n
COc1cccc(NC(=O)CN(C)C(=O)CSc2ncnc3sc(C)c(C)c23)c1	n	n	n	n	n
Cn1c(CCC(=O)Nc2cc(S(C)(=O)=O)ccc2Cl)nc2cc(S(=O)(=O)N3CCOCC3)ccc21	n	n	n	n	n
CN(Cc1ccccc1)C(=O)c1[nH]cnc1C(=O)NCC(=O)OCc1ccccc1	n	n	n	n	n
Cc1cc(-c2ccc(C)c(S(=O)(=O)N3CCN(C(=O)c4ccco4)CC3)c2)on1	n	n	45	n	n
O=C(c1cc(F)c(F)cc1Cl)N1CCCc2ccccc21	n	n	n	n	n
FC(F)(F)c1cnc(N2CCCN(C(=S)Nc3ccccc3)CC2)c(Cl)c1	n	159	n	n	n
CCc1nc2ccccc2n1CC(=O)OCC(=O)N(CC(C)C)c1c(N)n(Cc2ccccc2)c(=O)[nH]c1=O	n	n	n	n	n
CC(C)C1=Nc2cccc3cccc(c23)N1	n	n	n	-6	n
COCCn1c(SCC(=O)NCCc2ccccc2)nc2c([nH]c3ccccc32)c1=O	n	n	n	n	n
CN(C)C(CNC(=S)Nc1ccc(Cl)cc1)c1cccnc1 (configuration not stated)	n	86	n	n	n
COc1ccccc1C(=O)N1CCCC1(C#N)c1ccccc1 (configuration not stated)	n	n	n	n	n
Cc1cc2nc(-c3ccc[nH]c3=O)n(Cc3ccccc3F)c2cc1C	n	n	n	n	n
O/N=C/c1ccccc1Oc1ccc(Cl)cc1	n	n	n	-6	n
Cn1c(N)c(Br)c(-c2ccc(F)cc2)c(C#N)c1=O	n	n	n	-5	n
O=C(CN1CCCN(S(=O)(=O)c2ccc(F)cc2)CC1)Nc1ccccc1Br	n	n	n	-6	n
COc1ccc(CCC(=O)NC2CCC(C)CC2)cc1 (configuration not stated)	n	n	n	n	n
O=C(CC1CCCCC1)c1c(O)c2ccccc2oc1=O	n	99	n	n	n
CN(C)c1ccc(/C=C/C(=O)c2cccc(Br)c2)cc1	n	99	18	n	n
CCOCc1cn(CC(=O)c2ccc(Cl)cc2)c(C)nc1=N	n	n	n	-8	n
COCCCNC(=O)c1ccc2c(c1)OCO2	n	n	n	n	n
CC(=O)c1ccc(OCC(O)CN2CCN(S(=O)(=O)c3c(C)cc(C)cc3C)CC2)cc1 (configuration not stated)	n	n	22	n	n

Source: PubChem (Johns Hopkins Ion Channel Center)
